What all share (set-up): scale not given: the % may be the effect or the level left
Assay [1] in a line: Antioxidant activity assessed as reduction in lipid peroxidation in microsomes at 200 ug/mL measured as malondialdehyde formation by spectrophotometry relative to control. The following applies: Microsome.
The test system of assay [2] is Rattus norvegicus. The assay is described as follows: Decrease in triton-induced increase in protein level in Charles Foster rat hyperlipidemia model at 100 mg/kg, po after 18 hrs relative to control. In kind it is functional.
Assay [3] is described as follows: Antioxidant activity assessed as reduction in generation of superoxide radicals at 200 ug/mL measured as formazone formation by spectrophotometry relative to control. In kind it is functional. The gist of the method: (§1)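 Superoxide was generated enzymatically with xanthine ([…]), xanthine oxidase (0.04 U) and nitroblue tetrazolium (320 μM) in 100 mM phosphate buffer, pH 8.2, with or without compound. Incubated 30 min at 37 °C, then stopped with glacial acetic acid. Formazone was quantified spectrophotometrically (nmol/min). Mean ± SD of six; Student's t-test.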

Assay [4] deals with Rattus norvegicus. The assay is described as follows: Antidyslipidemic activity against triton-induced hyperlipidemia in Charles Foster rat assessed as reduction in triglyceride level at 100 mg/kg, po after 18 hrs relative to control. In kind it is functional. The gist of the method: (§2)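 Adult male Charles Foster rats (200 […] 225 g), six per group. Triton WR-1339 at 400 mg/Kg ip induced hyperlipidemia. Test compound was given at 100 mg/Kg po, suspended in 0.2% w/v gum acacia in water, at the same time as triton; vehicle controls were included. After 18 h, retro-orbital blood was taken into EDTA and plasma obtained (2500 g, 4 °C, 10 min). Plasma was diluted 1:3 in saline and TC, PL and Tg measured by standard methods. Reported as mean […] SD; Student's t-test.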

The nature of assay [5]: Antioxidant activity assessed as reduction in generation of superoxide radicals at 100 ug/mL measured as formazone formation by spectrophotometry relative to control. In kind it is functional. The gist of the method:
as §1

A short description of assay [6]: Antioxidant activity assessed as reduction in lipid peroxidation in microsomes at 100 ug/mL measured as malondialdehyde formation by spectrophotometry relative to control. The format is functional. The following applies: Microsome.
The nature of assay [7]: Antioxidant activity assessed as reduction in lipid peroxidation in microsomes at 200 ug/mL measured as malondialdehyde formation by spectrophotometry relative to control. The format is functional. The following applies: Microsome.
Assay [8] can be described thus: Antioxidant activity assessed as reduction in generation of hydroxyl radicals at 200 ug/mL measured as malondialdehyde formation by spectrophotometry relative to control. The format is functional.
In assay [9] the test system is Rattus norvegicus. The assay is described as follows: Antidyslipidemic activity against triton-induced hyperlipidemia in Charles Foster rat assessed as reduction in phospholipid level at 100 mg/kg, po after 18 hrs relative to control. In kind it is functional. The gist of the method: as §2
The test system of assay [10] is Rattus norvegicus. As to the kind of experiment: Antidyslipidemic activity against triton-induced hyperlipidemia in Charles Foster rat assessed as reduction in total cholesterol level at 100 mg/kg, po after 18 hrs relative to control. The format is functional. An outline of the steps: as §2
For assay [11], the system named is Rattus norvegicus. The assay is described as follows: Antidyslipidemic activity against triton-induced inhibition of post heparin lipolytic activity in Charles Foster rat hyperlipidemia model assessed as formation of free fatty acid per mL of plasma at 100 mg/kg, po after 18 hrs relative to control. In kind it is functional. An outline of the steps:
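Triton WR-1339 rat model (400 mg/Kg ip; compound 100 mg/Kg po in gum acacia, given with triton; six rats per group). Post-heparin lipolytic activity was measured in plasma collected at 18 h. Expressed as nmol free fatty acid formed/h/mL plasma; mean ± SD.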

The nature of assay [12]: Antioxidant activity assessed as reduction in generation of hydroxyl radicals at 100 ug/mL measured as malondialdehyde formation by spectrophotometry relative to control. In kind it is functional.

Take `Cc1c(C)c2c(c(C)c1O)CC[C@@](C)(CCC[C@H](C)CCC[C@H](C)CCCC(C)C)O2`: in [1], the Activity turned out to be 53%.
As for `CC(=O)OC[C@H]1O[C@@H](NC(=S)N/N=C/c2ccncc2)[C@H](OC(C)=O)[C@@H](OC(C)=O)[C@@H]1OC(C)=O`, the Activity in assay [2] was 11%; in assay [3] it was 25%; in [4] it was 8%; in assay [5], 14%; in assay [6], 22%; in [7], 33%. In addition, the Activity in assay [8] stood at 23%; in assay [9], 11%; in [10], 11%; in assay [11] it was 8%; in assay [12], 11%.
As to `CC(=O)OC[C@H]1O[C@@H](NC(=S)N/N=C/c2ccc(Cl)cc2)[C@H](OC(C)=O)[C@@H](OC(C)=O)[C@@H]1OC(C)=O`, the Activity in [2] is 22%; in assay [3] it was 25%; in assay [4], 10%; in assay [5], 16%; in [6] it was 23%; in [7] it was 33%. The Activity in [8] stood at 19%; in [9] it was 6%; in assay [10], 14%; in assay [11], 12%; in assay [12] it was 13%.
As for `COc1ccc(/C=N/NC(=S)N[C@@H]2O[C@H](COC(C)=O)[C@@H](OC(C)=O)[C@H](OC(C)=O)[C@H]2OC(C)=O)cc1`, the Activity in assay [2] was found to be 15%; in assay [3] it was 33%; in assay [4], 10%; in [5], 25%; in assay [6], 26%; in assay [7], 35%. Also, the Activity in [8] was 34%; in assay [9], 15%; in assay [10], 17%; in assay [11], 8%; in [12], 20%.
On to `CC(=O)OC[C@H]1O[C@@H](NC(=S)N/N=C/c2cccnc2)[C@H](OC(C)=O)[C@@H](OC(C)=O)[C@@H]1OC(C)=O`, for which the Activity is 14% in [2]; 28% in assay [3]; 10% in [4]; 16% in assay [5]; 18% in assay [6]; 26% in assay [7]. The Activity was determined as 26% in [8]; 14% in assay [9]; 15% in assay [10]; 9% in [11]; 13% in [12].
On to `CC(=O)OC[C@H]1O[C@@H](NC(=S)N/N=C(\C)c2cccc(N)c2)[C@H](OC(C)=O)[C@@H](OC(C)=O)[C@@H]1OC(C)=O`, for which the Activity was determined as 20% in [2]; 38% in [3]; 13% in assay [4]; 23% in assay [5]; 19% in assay [6]; 35% in [7]. The Activity in assay [8] is 38%; in assay [9] it was 15%; in assay [10] it was 16%; in assay [11], 9%; in [12] it was 20%.

(Values after ChEMBL document CHEMBL1154533, “Syntheses and evaluation of glucosyl aryl thiosemicarbazide and glucosyl thiosemicarbazone derivatives as antioxidant and anti-dyslipidemic agents” (2009).)
